The source of these data is ChEMBL document CHEMBL4368901 (J Med Chem, 2019).

Activity calls are given as the source filed them. The calls are words filed in the database; no cut-off is given here.

The nature of data set [1]: Inhibition of GDH (unknown origin) using NADP+ and glutamate as substrate preincubated for 0.5 hrs followed by substrate addition and measured after 1 hr by EZMTT reagent-based UV-Vis absorbance assay. Also noted: species or system Homo sapiens.
Data set [2] addresses T1, Glutaminase kidney isoform, mitochondrial (Homo sapiens, UniProt O94925).
T1 sequence (O94925 whole entry): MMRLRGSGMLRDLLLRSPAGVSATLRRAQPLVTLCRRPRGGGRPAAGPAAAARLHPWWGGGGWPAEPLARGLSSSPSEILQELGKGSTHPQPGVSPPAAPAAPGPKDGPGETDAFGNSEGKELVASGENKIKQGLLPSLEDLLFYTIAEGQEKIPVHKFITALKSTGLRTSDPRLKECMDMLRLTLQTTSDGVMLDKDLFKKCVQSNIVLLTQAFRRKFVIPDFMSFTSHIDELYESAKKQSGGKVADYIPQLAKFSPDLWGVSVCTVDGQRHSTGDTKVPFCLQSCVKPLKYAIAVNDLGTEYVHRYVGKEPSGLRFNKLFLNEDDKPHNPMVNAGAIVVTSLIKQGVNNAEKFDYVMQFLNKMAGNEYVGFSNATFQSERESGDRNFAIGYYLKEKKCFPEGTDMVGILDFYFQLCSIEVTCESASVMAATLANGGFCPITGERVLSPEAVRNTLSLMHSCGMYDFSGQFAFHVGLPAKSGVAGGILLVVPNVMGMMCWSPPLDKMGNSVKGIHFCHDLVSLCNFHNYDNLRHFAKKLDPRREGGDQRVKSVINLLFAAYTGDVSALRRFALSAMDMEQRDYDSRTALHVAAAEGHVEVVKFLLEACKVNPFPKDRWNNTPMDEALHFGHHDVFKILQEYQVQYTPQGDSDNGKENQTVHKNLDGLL
The data set is described as follows: Inhibition of human KGA preincubated for 15 to 30 mins followed by substrate addition and measured after 3 to 4 hrs by GDH-EZMTT reagent-based GDH coupled assay.

For data set [3], the system named is A549. The experiment in a line: Antiproliferative activity against human A549 cells after 5 days by EZMTT reagent-based assay. The class given is functional, cell-based. The settings on record: A549, 120 h.
Data set [4] relates to A549. The data set is described as follows: Antiproliferative activity against human A549 cells after 5 days by EZMTT reagent-based assay relative to control. It is filed as functional.
Data set [5] deals with H22. The data set is described as follows: Antiproliferative activity against mouse H22 cells after 5 days by EZMTT reagent-based assay. The settings on record: H22, 120 h. The class given is functional, cell-based.
For data set [6], the system named is H22. The data set is described as follows: Antiproliferative activity against mouse H22 cells after 5 days by EZMTT reagent-based assay relative to control. The class given is functional.
For data set [7], the system named is CAKI-1. The data set is described as follows: Antiproliferative activity against human Caki1 cells after 5 days by EZMTT reagent-based assay. The class given is functional, cell-based. Conditions: CAKI-1, 120 h.
The test system of data set [8] is CAKI-1. The experiment in a line: Antiproliferative activity against human Caki1 cells after 5 days by EZMTT reagent-based assay relative to control. The class given is functional.
For data set [9], the system named is HCT-116. The data set is described as follows: Antiproliferative activity against human HCT116 cells after 5 days by EZMTT reagent-based assay. The settings on record: HCT-116, 120 h. It is filed as functional, cell-based.
Data set [10] relates to HCT-116. The experiment in a line: Antiproliferative activity against human HCT116 cells after 5 days by EZMTT reagent-based assay relative to control. The class given is functional.
Data set [11] is described as follows: Drug uptake in human Caki1 cells after 24 hrs using gold nanoparticles by microspectrometric based Raman spectra assay. Conditions: caki-1, 24 h. It is filed as ADME, cell-based. In outline: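 Compound was premixed 1:1 with nanogold particles, at up to 2 µM. Glutamine-dependent Caki-1 cells were treated for 3, 9, 16 and 24 h, then SERS spectra were collected. Signal at 1352 cm^-1 served as the compound marker for cellular concentration.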

Data set [12] is described as follows: Drug uptake in human Caki1 cells up to 2 uM after 24 hrs without gold nanoparticles by microspectrometric analysis based Raman spectra assay. Conditions: caki-1, 24 h. The class given is ADME, cell-based.
Data set [13] is described as follows: Metabolic stability in mouse liver microsomes at 50 uM after 4 hrs in presence of NADPH by HPLC analysis. It is filed as ADME, Microsome. The settings on record: read-out: Stability. In outline:
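Compound was incubated with mouse liver microsomes for 4 h, with coumarin as the control. The remaining level was quantified by HPLC using UV absorbance at 254 nm.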
For orientation: Liver microsomes are a subcellular fraction often used to study metabolism.

Data set [14] concerns A549. The experiment in a line: Induction of ROS generation in human A549 cells at 10 uM after 12 hrs by DCFH-DA staining-based fluorescence microscopic analysis. It is filed as functional, cell-based. In outline:
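A549 cells were seeded at 10000 per well and exposed to compound at 0, 3 or 10 µM for 12 h. ROSUP at 100 µg/ml served as the positive control, alongside untreated cells. ROS was then assessed.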

For `c1ccc(CNc2nnc(CCSCCc3nnc(NCc4ccccc4)[se]3)[se]2)cc1`, the half-maximal inhibitory concentration (IC50) in data set [1], in data set [2] and in [3] was above 13 µM each time. In data set [4], the Imax is on record as 0%.

As to `Cn1cc(CC(=O)Nc2nnc(CCSCCc3nnc(NC(=O)Cc4cn(C)c5ccccc45)s3)s2)c2ccccc21`, the concentration for half-maximal inhibition (IC50) was above 13 µM in data set [1]; 2.9 µM in data set [3]; above 10 µM in [5]; 3.92 µM in data set [7]; 2.2 µM in [9]. The Imax amounted to 80% in data set [4], 42% in data set [6], 85% in data set [8] and 93% in data set [10]. The Drug uptake entry in data set [11] is “Dose-dependent effect”; in data set [12], “Not Active”.

In the case of `c1ccc(CCNc2nnc(CCSCCc3nnc(NCCc4ccccc4)[se]3)[se]2)cc1`, the IC50 in data set [1], in data set [2] and in data set [3] was above 13 µM each time. In data set [4], the Imax is given as 0%.

For the compound `O=C(Cc1ccccc1)Nc1nnc(CCSCCc2nnc(NC(=O)Cc3ccccc3)[se]2)[se]1`, the IC50 was above 13 µM in [1] and 0.23 µM in [3]. This compound also displayed an Imax in data set [4] of 82%.

With `Nc1nnc(CCSCCc2nnc(NC(=O)CC34CC5CC(CC(C5)C3)C4)[se]2)[se]1`, the concentration for half-maximal inhibition (IC50) in data set [1] was above 13 µM; in data set [2] it was 0.3 µM; in [3], 5 µM. In addition, the Imax in [4] is listed as 60%.

Turning to `O=c1ccc2ccccc2o1` [COUMARIN], the remaining at 4 h, 50 µM in data set [13] turned out to be 14%.

As to `Nc1nnc(CCSCCc2nnc(NC(=O)Cc3ccccc3)s2)s1`, the concentration for half-maximal inhibition (IC50) in data set [1] and in [3] was above 13 µM each time.

In the case of `Cn1cc(CC(=O)Nc2nnc(CCSCCc3nnc(N)s3)s2)c2ccccc21`, the half-maximal inhibitory concentration (IC50) is above 13 µM in data set [1], 1.4 µM in [2] and above 13 µM in data set [3].

In the case of `O=C(Cc1cccc(OC(F)(F)F)c1)Nc1ccc(CCCCc2nnc(NC(=O)Cn3cc(F)c(=O)[nH]c3=O)[se]2)nn1`, the IC50 was above 13 µM in [1], 0.02 µM in data set [2] and 0.46 µM in data set [3]. This compound also gave an Imax in data set [4] of 91%. The outcome in [14] was Active.

As for `Nc1nnc(CCCCc2nnc(NC(=O)Cc3ccccc3)s2)s1`, the IC50 in data set [1], in data set [2] and in data set [3] was above 13 µM in each case. The same compound displayed an Imax in data set [4] of 0%.

For the compound `Cn1ccc(CC(=O)Nc2nnc(CCSCCc3nnc(NC(=O)Cc4ccn(C)c4)[se]3)[se]2)c1`, the IC50 in data set [1] was above 13 µM; in [3], 1 µM. In addition, the Imax in data set [4] came to 82%.

For the compound `O=c1c2ccccc2[se]n1CCCCCCn1[se]c2ccccc2c1=O`, the IC50 was 0.84 µM in [5], 1.29 µM in data set [7] and 2.17 µM in data set [9]. Moreover, the Imax in data set [6], in data set [8] and in data set [10] was 100% each time.

Turning to `Cn1ccc(CC(=O)Nc2nnc(CCSCCc3nnc(NC(=O)Cc4ccn(C)c4)s3)s2)c1`, the values for the IC50 in data set [1] and in data set [3] were above 13 µM and 2.2 µM, respectively. Also, the Imax in data set [4] came out at 80%.

As to `Cn1cc(CC(=O)Nc2nnc(CCSCCc3nnc(N)[se]3)[se]2)c2ccccc21`, the values for the IC50 in data set [1], in [2] and in [3] were above 13 µM, 1.1 µM and above 13 µM, respectively. Moreover, the Drug uptake result in data set [11] is “Dose-dependent effect”; in [12], “Not Active”.

With `Cn1ccc(CC(=O)Nc2nnc(CCSCCc3nnc(N)s3)s2)c1`, the concentration for half-maximal inhibition (IC50) in data set [1] was above 13 µM; in data set [2], 5.1 µM; in [3], above 13 µM.

On to `COc1ccc(Nc2nnc(CCSCCc3nnc(Nc4ccc(OC)cc4)[se]3)[se]2)cc1`, for which the IC50 in [1], in data set [2] and in [3] was above 13 µM in each case. Also, the Imax in [4] is given as 0%.

For `O=C(Cc1ccccc1)Nc1nnc(CCSCCc2nnc(NC(=O)Cc3ccccc3)s2)s1`, the IC50 is above 13 µM in [1], 0.42 µM in [3], 1.16 µM in data set [7] and 0.54 µM in data set [9]. In addition, the Imax was 72% in data set [4], 29% in data set [6], 73% in data set [8] and 69% in data set [10].

In the case of `Cn1cc(CC(=O)Nc2nnc(CCCCc3ccc(NC(=O)Cc4cccc(OC(F)(F)F)c4)nn3)[se]2)c2ccccc21`, the IC50 in data set [1] is above 13 µM; in data set [3], 0.017 µM; in data set [5], above 10 µM; in data set [7], 0.014 µM; in data set [9], 0.009 µM. Besides, the Imax in data set [4] was determined as 80%; in [6], 10%; in data set [8] it was 90%; in data set [10], 92%.

Regarding `Nc1nnc(CCSCCc2nnc(NC(=O)Cc3ccccc3)[se]2)[se]1`, the 50% inhibitory concentration (IC50) in data set [1] was above 13 µM; in data set [2], 2.8 µM; in [3], above 13 µM.

Consider `Cn1cc(CC(=O)Nc2nnc(CCSCCc3nnc(NC(=O)Cc4cn(C)c5ccccc45)[se]3)[se]2)c2ccccc21`, for which the 50% inhibitory concentration (IC50) was above 13 µM in data set [1]; 0.11 µM in data set [3]; 1.38 µM in data set [5]; 0.4 µM in [7]; 0.32 µM in [9]. In addition, the Imax is 81% in data set [4], 71% in data set [6], 87% in data set [8] and 94% in data set [10]. In addition, the Drug uptake entry is given as “Dose-dependent effect” in data set [11] and “Not Active” in data set [12].

For `Cn1ccc(CC(=O)Nc2nnc(CCSCCc3nnc(N)[se]3)[se]2)c1`, the results for the 50% inhibitory concentration (IC50) in [1], in data set [2] and in [3] were above 13 µM, 2.1 µM and above 13 µM, respectively.

On to `O=C(Nc1nnc(CCSCCc2nnc(NC(=O)C34CC5CC(CC(C5)C3)C4)[se]2)[se]1)C12CC3CC(CC(C3)C1)C2`, for which the 50% inhibitory concentration (IC50) in [1] was above 13 µM; in data set [2], 1.7 µM; in [3] it was above 13 µM. Further, in [4], the Imax is on record as 0%.

On to `Nc1nnc(CCSCCc2nnc(NC(=O)C34CC5CC(CC(C5)C3)C4)[se]2)[se]1`, for which the half-maximal inhibitory concentration (IC50) in [1] was above 13 µM; in [2] it was 8 µM; in [3], above 13 µM. The compound further showed an Imax in [4] of 0%.

Broadly, the IC50 is the concentration needed to halve the response being measured.
